From ChEMBL document CHEMBL1649498, “Pharmacological exploitation of an off-target antibacterial effect of the cyclooxygenase-2 inhibitor celecoxib against Francisella tularensis” (Antimicrob Agents Chemother, 2009)
Values after ≈ are worked out from the molar mass of the structure shown. Active and inactive are the calls of the source. The rule behind the calls is not given here.

What was measured:
[1] = system: Francisella novicida; assay: Antibacterial activity against Francisella novicida infected in mouse RAW264.7 cells at 64 ug/ml after 24 hrs by broth microdilution method; assay type: functional, cell-based; settings: Francisella tularensis subsp. novicida
In short: (§1)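 F. novicida U112 grown overnight on chocolate agar, suspended in PBS and diluted to 5 × 10⁵ CFU/ml in TSB with 0.025% iron(III) pyrophosphate and 0.1% cysteine HCl. CLSI broth microdilution in triplicate, 1 to 64 μg/ml, 37°C for 24 h. MIC was the lowest concentration with no visible growth.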

[2] = system: Francisella tularensis; assay: Antibacterial activity against Francisella tularensis LVS infected in mouse RAW264.7 cells at 64 ug/ml after 48 hrs by broth microdilution method; assay type: functional, cell-based
[3] = Selectivity index, ratio of IC50 for mouse RAW264.7 cells to MIC for Francisella novicida; assay type: functional
[4] = system: Francisella tularensis; assay: Antibacterial activity against Francisella tularensis LVS infected in mouse RAW264.7 cells after 48 hrs by broth microdilution method; assay type: functional
[5] = system: RAW264.7; assay: Cytotoxicity against mouse RAW264.7 cells after 8 hrs by MTT assay; assay type: cell-based; settings: RAW264.7, 8 h
In short: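 RAW 264.7 cells at 2.5 × 10⁴/well, at least 6 wells per group, left overnight. Treated in 5% FBS DMEM with agents in DMSO (0.1% final) for 8 h. Then 0.5 mg/ml MTT for 1 h at 37°C, dye dissolved in DMSO, A570 read. Viability taken as % of vehicle control; IC50 from the dose-response.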

[6] = system: Francisella novicida; assay: Antibacterial activity against Francisella novicida infected in mouse RAW264.7 cells after 24 hrs by broth microdilution method; assay type: functional, Francisella tularensis subsp. novicida; settings: Francisella tularensis; in short: as §1
[7] = system: Francisella tularensis; assay: Antibacterial activity against Francisella tularensis SchuS4 infected in mouse RAW264.7 cells at 64 ug/ml after 24 hrs by broth microdilution method; assay type: functional, cell-based
[8] = system: Salmonella typhimurium; assay: Antibacterial activity against Salmonella enterica serovar Typhimurium ATCC 14028 infected in mouse RAW264.7 cells at 64 ug/ml after 24 to 48 hrs by broth microdilution method; assay type: functional, organism-based; settings: Salmonella enterica subsp. enterica serovar Typhimurium
[9] = system: Escherichia coli; assay: Antibacterial activity against Escherichia coli ATCC 25922 infected in mouse RAW264.7 cells at 64 ug/ml after 24 to 48 hrs by broth microdilution method; assay type: functional, organism-based
[10] = system: Francisella novicida; assay: Antibacterial activity against Francisella novicida infected in mouse RAW264.7 cells at 64 ug/ml after 24 hrs by broth microdilution method in presence of 80% fetal bovine serum; assay type: functional, cell-based; settings: Francisella tularensis subsp. novicida
In short: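 Broth contained 0, 10, 50 or 80% human AB serum (not albumin) or FBS to probe protein binding. NE means no effect at 64 μg/ml.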

[11] = system: Francisella tularensis; assay: Antibacterial activity against Francisella tularensis SchuS4 infected in human THP1 cells at 4 ug/ml after 24 hrs by broth microdilution method; assay type: functional, cell-based; settings: THP-1
[12] = system: Francisella tularensis; assay: Antibacterial activity against Francisella tularensis SchuS4 infected in mouse RAW264.7 cells after 24 hrs by broth microdilution method; assay type: functional; settings: SchuS4, 24 h
[13] = system: Francisella novicida; assay: Antibacterial activity against Francisella novicida infected in mouse RAW264.7 cells at 64 ug/ml after 24 hrs by broth microdilution method in presence of 50% human serum albumin; assay type: functional, cell-based; settings: Francisella tularensis subsp. novicida
[14] = system: Francisella novicida; assay: Antibacterial activity against Francisella novicida infected in mouse RAW264.7 cells at 64 ug/ml after 24 hrs by broth microdilution method in presence of 10% human serum albumin; assay type: functional, cell-based; settings: Francisella tularensis subsp. novicida
[15] = system: Francisella novicida; assay: Antibacterial activity against Francisella novicida infected in mouse RAW264.7 cells at 64 ug/ml after 24 hrs by broth microdilution method in presence of 80% human serum albumin; assay type: functional, cell-based; settings: Francisella tularensis subsp. novicida

SMILES | Activity [1] | Activity [2] | MIC [4] [µg/mL] | MIC [6] [µg/mL] | further results
CS(=O)(=O)c1ccc(-n2nc(C(F)(F)F)cc2-c2ccc(F)cc2)cc1 | inactive | inactive |  |  | 
Nc1ccc(-n2nc(C(F)(F)F)cc2-c2ccc(-c3ccccc3)cc2)cc1 |  |  | 4 (≈ 10.5 µM) | 4 (≈ 10.5 µM) | Ratio [3]: 3.8; IC50 [5]: 15 µg/mL (≈ 39.5 µM)
CCCCc1ccc(-c2cc(C(F)(F)F)nn2-c2ccc(C(N)=O)cc2)cc1 |  |  | 8 (≈ 20.7 µM) | 16 (≈ 41.3 µM) | 
CS(=O)(=O)c1ccc(C2=C(c3ccccc3)C(=O)OC2)cc1 [ROFECOXIB] | inactive | inactive |  |  | Activity [7]: inactive; Activity [8]: inactive; Activity [9]: inactive
NC(=O)c1ccc(-n2nc(C(F)(F)F)cc2-c2ccc(-c3ccc(Cl)cc3)cc2)cc1 |  |  | 2 (≈ 4.53 µM) | 4 (≈ 9.05 µM) | Ratio [3]: 2.3; IC50 [5]: 9 µg/mL (≈ 20.4 µM)
NC(=O)c1ccc(-n2nc(C(F)(F)F)cc2-c2ccc(-c3ccc(C(F)(F)F)cc3)cc2)cc1 | inactive | inactive |  |  | 
Nc1ccc(-n2nc(C(F)(F)F)cc2-c2ccc(-c3ccc(Br)cc3)cc2)cc1 |  |  | 4 (≈ 8.73 µM) | 4 (≈ 8.73 µM) | Ratio [3]: 11.5; Activity [7]: Active; IC50 [5]: 46 µg/mL (≈ 100 µM)
Nc1ccc(-n2nc(C(F)(F)F)cc2-c2cccc3ccccc23)cc1 |  |  | 8 (≈ 22.6 µM) | 16 (≈ 45.3 µM) | 
Cc1ccc(-c2ccc(-c3cc(C(F)(F)F)nn3-c3ccc(C(N)=O)cc3)cc2)cc1 |  |  | 8 (≈ 19 µM) | 8 (≈ 19 µM) | 
NC(=O)c1ccc(-n2nc(C(F)(F)F)cc2-c2ccc(-c3ccccc3)cc2)cc1 |  |  | 8 (≈ 19.6 µM) | 16 (≈ 39.3 µM) | 
Cc1cc(C)cc(-c2ccc(-c3cc(C(F)(F)F)nn3-c3ccc(C(N)=O)cc3)cc2)c1 | inactive | inactive |  |  | 
FC(F)(F)c1cc(-c2ccc3ccc4ccccc4c3c2)n(-c2ccccc2)n1 | inactive | inactive |  |  | 
NS(=O)(=O)c1ccc(-n2nc(C(F)(F)F)cc2-c2ccc(-c3ccc(Cl)cc3)cc2)cc1 |  |  | 4 (≈ 8.37 µM) | 4 (≈ 8.37 µM) | Ratio [3]: 1.2; IC50 [5]: 4.8 µg/mL (≈ 10 µM)
NS(=O)(=O)c1ccc(-n2nc(C(F)(F)F)cc2-c2ccc(-c3cc(Cl)c(Cl)cc3Cl)cc2)cc1 |  |  | 1 (≈ 1.83 µM) | 2 (≈ 3.66 µM) | Ratio [3]: 1.2; IC50 [5]: 2.4 µg/mL (≈ 4.39 µM)
CCCCc1ccc(-c2ccc(-c3cc(C(F)(F)F)nn3-c3ccc(C(N)=O)cc3)cc2)cc1 | inactive | inactive |  |  | 
CC(C)(C)c1ccc(-c2ccc(-c3cc(C(F)(F)F)nn3-c3ccc(C(N)=O)cc3)cc2)cc1 | inactive | inactive |  |  | 
Cc1ccc(-c2cc(C(F)(F)F)nn2-c2ccc(S(N)(=O)=O)cc2)cc1 [CELECOXIB] |  |  | 16 (≈ 42 µM) | 32 (≈ 83.9 µM) | Ratio [3]: 0.5; Activity [10]: inactive; Activity [8]: inactive; Activity [11]: inactive; MIC [12]: 16 µg/mL (≈ 42 µM); Activity [13]: inactive; Activity [14]: inactive; IC50 [5]: 17 µg/mL (≈ 44.6 µM); Activity [9]: inactive; Activity [15]: inactive
COc1ccc2cc(-c3cc(C(F)(F)F)nn3-c3ccc(N)cc3)ccc2c1 |  |  | 16 (≈ 41.7 µM) | 16 (≈ 41.7 µM) | 
NS(=O)(=O)c1ccc(-n2nc(C(F)(F)F)cc2-c2cccc3ccccc23)cc1 |  |  | 8 (≈ 19.2 µM) | 16 (≈ 38.3 µM) | 
NC(=O)c1ccc(-n2nc(C(F)(F)F)cc2-c2c3ccccc3cc3ccccc23)cc1 |  |  | 16 (≈ 37.1 µM) | 16 (≈ 37.1 µM) | 
NC(=O)c1ccc(-n2nc(C(F)(F)F)cc2-c2ccc(-c3cc(Cl)cc(Cl)c3)cc2)cc1 |  |  | 4 (≈ 8.4 µM) | 16 (≈ 33.6 µM) | 
Cc1ccc(-c2ccc(-c3cc(C(F)(F)F)nn3-c3ccc(S(C)(=O)=O)cc3)cc2)cc1 | inactive | inactive |  |  | 
Nc1ccc(-n2nc(C(F)(F)F)cc2-c2ccc(-c3cc(Cl)c(Cl)cc3Cl)cc2)cc1 | inactive |  | 4 (≈ 8.29 µM) |  | 
